Results from different studies.
Protocols differ between the studies behind these lines.
Target: Serine/threonine-protein kinase SIK2 (SIK2, Homo sapiens, UniProt Q9H0K1)

SMILES	test	setting	endpoint	result
C[S+]([O-])c1ccc(-c2nc(-c3ccncc3)c(-c3ccc(F)cc3)[nH]2)cc1 (stereo not drawn)	cell-free assay	0.5 µM	remaining signal	82.1%
Cc1cc(NC(=O)c2cccc(S(F)(F)(F)(F)F)c2)cc(-n2ccn3nc(-c4cccnc4)cc23)c1	cell-free assay, competition with immobilised ligand	1 µM	remaining binding	100%
CCN(CC)CCNC(=O)c1c(C)[nH]c(/C=C2\C(=O)Nc3ccc(F)cc32)c1C	cell-free assay	0.5 µM	remaining signal	27.8%
COc1cc(-c2cc(-c3ccc(N4CCNCC4)cc3)cnc2N)cc(OC)c1OC	enzyme activity, inhibitor	0.1 µM	inhibition	66%
Cc1nc(C2CCN(C(=O)c3ccc(OC(F)(F)F)cc3N)CC2)c2ncc(N3CCN(C)CC3)cc2n1	cell-free assay, competition with immobilised ligand	1 µM	remaining binding	100%
FC(F)(F)Oc1cccc(-c2cnc3ccc(-c4ccncc4)nn23)c1	enzyme activity, inhibitor, radiometric	1 µM	activity vs control	68%
CC(=O)C1=C(C)N(c2cccc(C(F)(F)F)c2)C(=O)N[C@@H]1c1ccc(C#N)nc1	cell-free assay, competition with immobilised ligand	1 µM	remaining binding	87.8%
CCOc1cc(-c2nncn2C)ccc1Nc1ncc2cc(C)nc(NCC(C)(C)C)c2n1	enzyme activity, inhibitor, FRET	1 µM	inhibition	< 15%
O=C(NCCCC1CCCCC1)c1ccc(CNC(=O)c2cnn(-c3ccccc3)c2C(F)(F)F)cc1	cell-free assay, competition with immobilised ligand	0.1 µM	remaining binding	100%
CCCS(=O)(=O)Nc1ccc(F)c(C(=O)c2c[nH]c3ncc(-c4ccc(Cl)cc4)cc23)c1F	enzyme activity, inhibitor	1 µM	inhibition	< 10%
CC(C)(C)c1nc(-c2cccc(NS(=O)(=O)c3c(F)cccc3F)c2F)c(-c2ccnc(N)n2)s1	enzyme activity, inhibitor, radiometric	1 µM	remaining activity	98%
O=C(Nc1cnn(-c2csc(C(=O)NC3COC3)c2)c1)Nc1ccccc1Cl	enzyme activity, inhibitor	5 µM	remaining activity	97%
Cc1ccc(C(=O)Nc2ccc(CN3CCN(C)CC3)c(C(F)(F)F)c2)cc1C#Cc1cnc2cccnn12	enzyme activity, inhibitor	23.5 nM	remaining activity	67%
COc1cc2ncnc(Nc3ccc(Oc4ccccc4)c(C)c3C)c2cc1OC	enzyme activity, inhibitor	1 µM	inhibition	0%
O=C(Nc1cccnn1)N1CCC(=Cc2cccc(Oc3ccc(C(F)(F)F)cn3)c2)CC1	cell-free assay, competition with immobilised ligand	1 µM	remaining binding	100%
N#CCCc1ccc2c(c1)-c1[nH]c3ccc([N+](=O)[O-])cc3c1CC(=O)N2	cell-free assay	0.5 µM	remaining signal	44.2%
CN(C)C(=O)Cn1cc(-c2nc(C3(c4ccc(-c5cnc(N)nc5)cc4)CC3)no2)cn1	cell-free assay, competition with immobilised ligand	1 µM	remaining binding	100%
CC/C(=N\NC(=O)NCc1cccc(O)c1)c1ccc(O)c(C)c1O	enzyme activity, inhibitor	0.1 µM	inhibition	-5.5%
